Data reported in ChEMBL document CHEMBL5252510, “A Novel Potent Oral Series of VEGFR2 Inhibitors Abrogate Tumor Growth by Inhibiting Angiogenesis” (J Med Chem, 2016).
Calls of active or inactive are those of the source. No cut-off for these calls is given here.

Assays:
[1] = Clearance in Sprague-Dawley rat at 3 mg/kg, iv measured upto 24 hrs by HPLC/UV analysis; type: ADME, organism-based; details: in vivo
In short: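 Female Sprague Dawley rats, 8 weeks old, catheterized in the jugular vein and femoral artery, recovered 96 h. IV dose 3 mg/kg in ethanol/NMP/PEG400/5 % glucose (10/10/50/30). n=2. Plasma sampled at 5, 15, 30 min and 1, 2, 4, 6, 8, 24 h.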

[2] = Toxicity in C57BL/6jNpa mouse harbouring mouse B16-BL6 cells assessed as effect on animal behavior at 3 mg/kg, po qd administered started on day 7 post implantation measured after 21 days; type: organism-based; details: in vivo, 504 h, time 7-21 day
In short: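 Female C57BL/6JNpa mice received 50000 B16/BL6 cells intradermally in both ear pinnae. Randomized on day 7 into groups of 5–6, then dosed 3 mg/kg p.o. daily in PEG200/PEG300 for 14 days. Behavior and well-being were observed. On day 21, blood was analysed for platelet, red and white cell counts and hematocrit.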

[3] = tested on: BaF3; assay: Antiproliferative activity against mouse BaF3 cells expressing Tel-KDR-myc1.3 assessed as cell growth inhibition measured after 72 hrs by Alamar Blue assay; details: BaF3, 72 h
[4] = tested on: BaF3; assay: Antiproliferative activity against mouse BaF3 cells expressing Bcr-ABL assessed as cell growth inhibition measured after 72 hrs by Alamar Blue assay; details: BaF3, 72 h
[5] = tested on: BaF3; assay: Antiproliferative activity against mouse BaF3 cells expressing ERBB2 V659E mutant assessed as cell growth inhibition measured after 72 hrs by Alamar Blue assay; details: BaF3, 72 h
[6] = tested on: BaF3; assay: Antiproliferative activity against mouse BaF3 cells expressing KIT D816V mutant assessed as cell growth inhibition measured after 72 hrs by Alamar Blue assay; details: BaF3, 72 h
[7] = tested on: BaF3; assay: Antiproliferative activity against mouse BaF3 cells expressing Trp-MET assessed as cell growth inhibition measured after 72 hrs by Alamar Blue assay; details: BaF3, 72 h
[8] = tested on: BaF3; assay: Antiproliferative activity against mouse BaF3 cells expressing NPM-ALK assessed as cell growth inhibition measured after 72 hrs by Alamar Blue assay; details: BaF3, 72 h
[9] = tested on: HUVEC; assay: Antiproliferative activity against bFGF-stimulated HUVEC cells assessed as cell growth inhibition measured after 24 hrs by BrdUrd incorporation based spectrophotometric analysis; details: Homo sapiens
[10] = Toxicity in VEGF-induced FVB mouse model at 0.3 to 3 mg/kg, po qd treated for 4 to 6 hrs prior to chamber implantation and continuing for 4 days measured after 24 hrs post last dose; type: organism-based; details: in vivo, 120 h, dose 0.3-3 mg/kg, time 5 day
In short: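 Female FVB mice (18–20 g), groups of 6. Porous chambers with VEGF (2 μg/mL) in 0.5 mL 0.8 % agar with heparin (20 U/mL) implanted subcutaneously in flank. Oral dosing once daily in 100 % PEG200 (5 mL/kg), starting 4-6 h before implantation, for 4 days; chambers removed 24 h after last dose. Animals observed for signs of toxicity.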

[11] = Toxicity in C57BL/6jNpa mouse harbouring mouse B16-BL6 cells assessed as effect on red blood cell count at 3 mg/kg, po qd administered started on day 7 post implantation measured after 21 days; type: organism-based; details: in vivo, 504 h, time 7-21 day
In short: (§1)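 B16/BL6 melanoma cells (50000) injected intradermally into dorsal pinna of both ears of female mice (18–20 g). Randomized on day 7 into groups of 5-6 by primary tumor size, then dosed orally once daily for 14 days in PEG300 or PEG200. Sacrificed day 21; blood analysed directly for platelets, red and white cell counts, hematocrit. Body and spleen weight recorded versus healthy naive mouse.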

[12] = Toxicity in C57BL/6jNpa mouse harbouring mouse B16-BL6 cells assessed as effect on white blood cell count at 3 mg/kg, po qd administered started on day 7 post implantation measured after 21 days; type: organism-based; details: in vivo, 504 h, time 7-21 day; in short: as §1
[13] = tested on: B16-BL6; assay: Antitumor activity against mouse B16-BL6 cells implanted in C57BL/6jNpa mouse assessed as metastatic tumor growth inhibition by measuring T/C ratio at 3 mg/kg, po qd administered started on day 7 post implantation measured after 21 days; type: functional; details: time 7-21 day
In short: (§2)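 Female C57BL/6JNpa mice, 50000 B16/BL6 cells intradermally in both ear pinnae; primary tumor area (mm²) imaged days 7, 14, 21; randomized day 7 into groups of 5-6, oral dosing in PEG200 or PEG300 vehicle daily (or every 2 days) for 14 days; day 21 cervical lymph nodes weighed, metastasis lysates assayed for TIE-2 by ELISA; T/C ratios.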

[14] = target: Mast/stem cell growth factor receptor Kit (Homo sapiens, UniProt P10721); assay: Inhibition of human recombinant GST-fused c-KIT expressed in baculovirus expression system using poly-Glu-Tyr (4:1) as substrate measured after 10 mins in presence of gamma-[33P]-ATP by scintillation counting analysis
Mast/stem cell growth factor receptor Kit, sequence (P10721 whole entry, the tested form may be a part): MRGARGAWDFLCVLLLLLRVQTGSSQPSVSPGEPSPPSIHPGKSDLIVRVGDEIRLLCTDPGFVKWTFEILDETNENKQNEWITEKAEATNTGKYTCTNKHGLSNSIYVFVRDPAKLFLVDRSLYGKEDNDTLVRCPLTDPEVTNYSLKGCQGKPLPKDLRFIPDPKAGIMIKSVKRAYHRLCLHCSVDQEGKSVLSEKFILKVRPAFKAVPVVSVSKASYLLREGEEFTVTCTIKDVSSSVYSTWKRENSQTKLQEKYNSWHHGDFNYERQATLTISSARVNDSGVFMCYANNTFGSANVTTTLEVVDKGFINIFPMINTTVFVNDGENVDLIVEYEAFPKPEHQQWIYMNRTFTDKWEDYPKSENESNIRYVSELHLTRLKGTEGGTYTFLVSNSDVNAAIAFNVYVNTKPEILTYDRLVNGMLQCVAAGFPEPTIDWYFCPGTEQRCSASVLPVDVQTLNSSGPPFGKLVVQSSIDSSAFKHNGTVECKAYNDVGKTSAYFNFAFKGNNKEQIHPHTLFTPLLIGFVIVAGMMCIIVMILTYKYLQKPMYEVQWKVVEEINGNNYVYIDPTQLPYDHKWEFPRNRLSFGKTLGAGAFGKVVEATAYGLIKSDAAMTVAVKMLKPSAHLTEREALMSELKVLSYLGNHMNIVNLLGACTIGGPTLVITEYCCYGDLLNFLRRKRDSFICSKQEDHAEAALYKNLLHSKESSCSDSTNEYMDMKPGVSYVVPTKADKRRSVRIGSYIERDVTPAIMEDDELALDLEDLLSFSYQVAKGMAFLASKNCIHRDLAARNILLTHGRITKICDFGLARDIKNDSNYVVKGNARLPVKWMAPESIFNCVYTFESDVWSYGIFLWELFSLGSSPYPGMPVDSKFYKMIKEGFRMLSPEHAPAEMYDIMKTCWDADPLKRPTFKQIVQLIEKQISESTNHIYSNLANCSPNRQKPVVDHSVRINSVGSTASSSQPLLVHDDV
In short: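 GST-fused kinase domains were expressed in baculovirus and purified on glutathione-Sepharose. 10 min at ambient temperature, stopped with EDTA. Filter binding and scintillation counting. IC50 by linear regression of percent inhibition.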

[15] = target: Receptor tyrosine-protein kinase erbB-2 (Homo sapiens, UniProt P04626); assay: Inhibition of ERBB2 (unknown origin) autophosphorylation expressed in human BT-474 cells by ELISA-based assay; type: cell-based
Receptor tyrosine-protein kinase erbB-2, sequence (P04626 whole entry): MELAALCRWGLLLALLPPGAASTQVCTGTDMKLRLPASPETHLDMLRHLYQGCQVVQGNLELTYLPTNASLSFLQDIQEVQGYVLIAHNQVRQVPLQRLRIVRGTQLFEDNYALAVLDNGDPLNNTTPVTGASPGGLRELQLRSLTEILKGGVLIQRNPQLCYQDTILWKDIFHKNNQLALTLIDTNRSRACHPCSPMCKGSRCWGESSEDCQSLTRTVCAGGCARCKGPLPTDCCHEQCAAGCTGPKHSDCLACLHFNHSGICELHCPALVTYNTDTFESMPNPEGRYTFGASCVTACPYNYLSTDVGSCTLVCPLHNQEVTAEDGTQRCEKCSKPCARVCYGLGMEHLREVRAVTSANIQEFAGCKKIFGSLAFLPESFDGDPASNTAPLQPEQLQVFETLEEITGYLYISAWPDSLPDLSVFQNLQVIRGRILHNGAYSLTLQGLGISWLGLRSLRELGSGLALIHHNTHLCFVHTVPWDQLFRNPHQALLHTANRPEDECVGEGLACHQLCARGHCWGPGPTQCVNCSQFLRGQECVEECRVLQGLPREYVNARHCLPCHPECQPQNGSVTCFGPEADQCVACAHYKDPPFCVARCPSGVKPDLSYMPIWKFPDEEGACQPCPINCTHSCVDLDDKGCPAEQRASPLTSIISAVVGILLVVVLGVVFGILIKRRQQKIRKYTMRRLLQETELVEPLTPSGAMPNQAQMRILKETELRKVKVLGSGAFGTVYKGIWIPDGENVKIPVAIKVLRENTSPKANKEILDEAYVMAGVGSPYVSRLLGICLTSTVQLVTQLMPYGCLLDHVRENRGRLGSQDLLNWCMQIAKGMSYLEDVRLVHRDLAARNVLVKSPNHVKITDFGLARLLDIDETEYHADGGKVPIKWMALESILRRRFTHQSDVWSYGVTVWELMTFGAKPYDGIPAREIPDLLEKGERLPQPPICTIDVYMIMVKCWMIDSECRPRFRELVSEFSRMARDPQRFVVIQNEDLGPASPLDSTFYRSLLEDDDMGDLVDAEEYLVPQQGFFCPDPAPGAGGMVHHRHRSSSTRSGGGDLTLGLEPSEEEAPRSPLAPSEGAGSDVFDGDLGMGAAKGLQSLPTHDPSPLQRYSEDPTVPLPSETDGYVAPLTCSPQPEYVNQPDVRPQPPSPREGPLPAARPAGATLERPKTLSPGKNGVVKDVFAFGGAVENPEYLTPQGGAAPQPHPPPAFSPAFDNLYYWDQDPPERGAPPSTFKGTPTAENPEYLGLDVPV
In short: (§3)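 Cells were stimulated with the respective ligand. Receptor tyrosine kinase autophosphorylation in the presence of compound was quantified by ELISA.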

[16] = target: Insulin receptor (Homo sapiens, UniProt P06213); assay: Inhibition of INSR (unknown origin) autophosphorylation expressed in […] by ELISA-based assay; type: cell-based; in short: as §3
[17] = target: Bcr/Abl fusion protein (Homo sapiens, UniProt P00519); assay: Inhibition of BCR-ABL (unknown origin) autophosphorylation expressed in mouse 32D cells by ELISA-based assay; type: cell-based; in short: as §3
Bcr/Abl fusion protein, sequence (P00519 whole entry, the tested form may be a part): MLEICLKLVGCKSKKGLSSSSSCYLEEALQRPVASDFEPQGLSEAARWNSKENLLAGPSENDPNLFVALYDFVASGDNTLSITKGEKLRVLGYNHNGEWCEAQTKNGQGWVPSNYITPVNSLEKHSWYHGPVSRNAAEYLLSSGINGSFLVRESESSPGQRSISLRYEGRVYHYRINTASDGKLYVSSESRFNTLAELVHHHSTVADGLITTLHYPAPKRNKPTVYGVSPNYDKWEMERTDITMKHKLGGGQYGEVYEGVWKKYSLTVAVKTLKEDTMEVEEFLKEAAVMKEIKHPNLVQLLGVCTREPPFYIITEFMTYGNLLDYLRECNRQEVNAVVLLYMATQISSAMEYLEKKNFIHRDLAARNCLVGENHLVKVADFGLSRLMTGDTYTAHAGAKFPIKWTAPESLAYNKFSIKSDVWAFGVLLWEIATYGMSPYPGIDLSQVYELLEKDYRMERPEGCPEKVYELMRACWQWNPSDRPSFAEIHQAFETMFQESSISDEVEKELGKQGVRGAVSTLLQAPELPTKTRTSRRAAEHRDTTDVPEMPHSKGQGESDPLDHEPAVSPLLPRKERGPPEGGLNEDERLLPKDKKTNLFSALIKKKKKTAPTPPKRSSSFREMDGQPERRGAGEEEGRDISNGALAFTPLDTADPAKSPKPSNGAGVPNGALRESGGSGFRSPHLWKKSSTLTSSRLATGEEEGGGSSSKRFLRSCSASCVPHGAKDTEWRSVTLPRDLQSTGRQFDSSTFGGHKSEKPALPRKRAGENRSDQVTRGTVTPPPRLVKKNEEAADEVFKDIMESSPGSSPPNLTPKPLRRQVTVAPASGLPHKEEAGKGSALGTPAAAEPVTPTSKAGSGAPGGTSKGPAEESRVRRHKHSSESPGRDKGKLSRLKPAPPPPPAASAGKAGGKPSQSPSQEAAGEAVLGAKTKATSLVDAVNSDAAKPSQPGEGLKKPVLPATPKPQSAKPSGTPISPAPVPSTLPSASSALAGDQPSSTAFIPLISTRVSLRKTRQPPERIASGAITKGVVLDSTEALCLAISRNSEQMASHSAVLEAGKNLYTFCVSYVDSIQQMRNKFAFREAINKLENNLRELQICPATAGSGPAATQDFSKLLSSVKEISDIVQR
Bcr/Abl fusion protein, sequence (P11274 whole entry, further chain, the tested form may be a part): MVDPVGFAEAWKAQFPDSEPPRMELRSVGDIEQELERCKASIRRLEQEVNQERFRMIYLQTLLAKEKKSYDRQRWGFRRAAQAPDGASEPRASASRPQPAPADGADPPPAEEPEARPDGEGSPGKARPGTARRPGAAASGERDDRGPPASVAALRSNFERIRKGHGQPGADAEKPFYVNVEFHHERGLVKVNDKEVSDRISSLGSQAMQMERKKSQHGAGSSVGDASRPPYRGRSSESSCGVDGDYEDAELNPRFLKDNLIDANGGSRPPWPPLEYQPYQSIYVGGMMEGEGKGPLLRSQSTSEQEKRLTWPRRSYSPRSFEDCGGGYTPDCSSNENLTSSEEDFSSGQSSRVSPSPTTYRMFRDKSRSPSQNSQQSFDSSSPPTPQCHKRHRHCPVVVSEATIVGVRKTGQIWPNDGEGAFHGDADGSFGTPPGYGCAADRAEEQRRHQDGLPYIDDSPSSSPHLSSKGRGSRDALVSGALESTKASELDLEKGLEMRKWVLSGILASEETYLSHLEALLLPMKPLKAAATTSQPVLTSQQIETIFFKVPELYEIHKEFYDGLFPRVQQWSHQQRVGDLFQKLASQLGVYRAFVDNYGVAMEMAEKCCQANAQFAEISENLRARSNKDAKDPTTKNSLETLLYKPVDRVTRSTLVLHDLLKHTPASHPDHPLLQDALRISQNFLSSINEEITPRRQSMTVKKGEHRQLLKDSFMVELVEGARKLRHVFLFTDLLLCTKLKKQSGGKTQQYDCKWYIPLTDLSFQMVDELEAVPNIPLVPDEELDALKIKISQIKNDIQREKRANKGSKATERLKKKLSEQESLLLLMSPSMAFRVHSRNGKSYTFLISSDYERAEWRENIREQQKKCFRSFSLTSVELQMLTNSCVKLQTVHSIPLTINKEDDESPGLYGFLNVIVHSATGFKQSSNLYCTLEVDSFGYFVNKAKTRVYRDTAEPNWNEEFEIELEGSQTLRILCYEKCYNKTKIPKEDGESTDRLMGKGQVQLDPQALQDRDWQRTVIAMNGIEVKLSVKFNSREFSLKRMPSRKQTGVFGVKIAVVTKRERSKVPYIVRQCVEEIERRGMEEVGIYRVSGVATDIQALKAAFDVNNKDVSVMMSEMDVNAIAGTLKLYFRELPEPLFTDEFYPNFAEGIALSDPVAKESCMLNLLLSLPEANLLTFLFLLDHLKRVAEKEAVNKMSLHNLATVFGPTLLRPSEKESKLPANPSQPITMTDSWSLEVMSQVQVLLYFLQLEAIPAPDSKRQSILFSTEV

[18] = tested on: B16-BL6; assay: Antitumor activity against mouse B16-BL6 cells implanted in C57BL/6jNpa mouse assessed as reduction in TIE-2 levels metastases lysate of at 3 mg/kg, po qd administered started on day 7 post implantation measured after 21 days by ELISA analysis; type: functional, organism-based; details: time 7-21 day; in short: as §2
[19] = tested on: Mus musculus; assay: Protection against VEGF-induced vessel extravasation in FVB mouse at 3 mg/kg pre-administrated for 2 to 48 hrs followed by evans-blue administration for 30 mins and measured 30 mins after dog VEGF164 addition; type: functional, organism-based; details: time 3-49 hrs
In short: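 Female FVB mice (18–20 g), 3–4 per group. Oral 3 mg/kg at 48, 24 or 8 h before sacrifice. Evans blue 0.5 % (200 µl) given i.v. in the tail vein. 30 min later, 2 µL dog VEGF164 (10 ng/µL) injected intradermally into the ear pinna. Dye extravasation quantified by a computer-assisted system.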

[20] = tested on: Mus musculus; assay: Anti-angiogenesis activity in FVB mouse model assessed as inhibition of VEGF-induced tissue weight at 0.3 mg/kg, po qd treated for 4 to 6 hrs prior to chamber implantation and continuing for 4 days measured after 24 hrs post last dose; type: functional, organism-based; details: time 5.0 day
In short: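 Female FVB mice (18-20 g), porous chambers with VEGF (2 μg/mL) in 0.8 % w/v agar containing heparin 20 U/mL implanted s.c. in flank; compound p.o. once daily in 100 % PEG200 (5 mL/kg) from 4-6 h before implantation for 4 days; tissue removed 24 h after last dose, weighed, lysate assayed for TIE-2 by sandwich ELISA; n=6 per dose, mean ± SEM.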

Row | SMILES | clearance [1] [mL/min/kg] | Activity [2] | IC50 [3] [µM] | IC50 [4] [µM] | IC50 [5] [µM] | IC50 [6] [µM] | IC50 [7] [µM] | IC50 [8] [µM] | IC50 [9] [µM] | Activity [10] | Activity [11] | Activity [12] | T/C [13] | IC50 [14] [µM] | IC50 [15] [µM] | IC50 [16] [µM] | IC50 [17] [µM] | Activity [18] | Activity [19] | Activity [20]
1 | Nc1cc(Oc2ccc3c(C(=O)Nc4ccc(F)c(C(F)(F)F)c4)cccc3c2)ncn1 | 0.833 | Non-Toxic | 0.005 | > 10 | > 10 | 7.8 | > 10 | > 10 | 0.206 | Non-Toxic | Non-Toxic | Non-Toxic | 0.04 | – | – | – | – | – | – | –
2 | Nc1nccc(Oc2ccc3c(C(=O)Nc4cccc(C(F)(F)F)c4)cccc3c2)n1 | – | Non-Toxic | 0.004 | 4.75 | > 10 | > 10 | > 10 | > 10 | > 3 | Non-Toxic | – | – | 0.29 | > 10 | > 0.5 | > 0.5 | > 0.5 | Active | – | –
3 | Nc1cc(Oc2ccc3c(C(=O)Nc4cccc(C(F)(F)F)c4)cccc3c2)ncn1 | 3 | Non-Toxic | 0.002 | 9.5 | > 10 | 8 | > 10 | > 10 | > 3 | Non-Toxic | Non-Toxic | Non-Toxic | 0.04 | – | – | – | – | – | – | –
4 | Nc1nccc(Oc2ccc3c(C(=O)Nc4ccc(F)c(C(F)(F)F)c4)cccc3c2)n1 | 2.83 | Non-Toxic | 0.009 | > 10 | > 10 | 8.51 | > 10 | > 10 | > 0.01 | Non-Toxic | Non-Toxic | Non-Toxic | 0.13 | – | – | – | – | Active | Active | Active
5 | O=C(Nc1cccc(C(F)(F)F)c1)c1cccc2cc(Oc3cc(CO)ncn3)ccc12 [BFH-772] | – | Non-Toxic | 0.002 | 7.5 | > 10 | > 10 | > 10 | > 10 | > 3 | Non-Toxic | – | – | 0.17 | > 2 | > 0.5 | > 0.5 | > 0.5 | – | Active | Active
